High-throughput results deposited in PubChem BioAssay by The Scripps Research Institute Molecular Screening Center.
TAAR1 antag: antagonists of human TAAR1. AID 624466. CHO RD-HGA16 TAAR1, Fluo-8 calcium fluorescence, antagonist. Q96RJ0. inhibition, % at 3 µM. hit rate 1.5% among 360,000;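 active = inhibition above a per-plate cutoff, the mean inhibition of test compounds on that plate plus 3 SD, cut at about 49% in these data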;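 also: 0% = DMSO plus EC80 beta-PEA response and 100% = DMSO alone without agonist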
Target sequence (Q96RJ0 whole entry, looked up): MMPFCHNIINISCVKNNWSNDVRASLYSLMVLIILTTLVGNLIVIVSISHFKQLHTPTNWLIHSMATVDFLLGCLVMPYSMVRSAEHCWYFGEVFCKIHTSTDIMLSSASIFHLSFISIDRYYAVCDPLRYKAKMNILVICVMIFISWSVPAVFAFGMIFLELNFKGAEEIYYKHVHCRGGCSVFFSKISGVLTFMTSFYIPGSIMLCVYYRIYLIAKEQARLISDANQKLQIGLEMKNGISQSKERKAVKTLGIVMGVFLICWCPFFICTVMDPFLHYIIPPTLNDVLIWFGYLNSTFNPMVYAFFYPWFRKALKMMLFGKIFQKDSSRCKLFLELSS
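Test system: hTAAR1-expressing CHO RD-HGA16 cells, Gα16-coupled; Probe or stimulus: EC80 β-phenethylamine stimulus; Compound dosing: single nominal final test compound concentration of 3 µM; Timing: 140 s kinetic read after compound, 140 s after agonist; Signal: Fluo-8 calcium-sensitive fluorescence; Measure: % inhibition of agonist calcium response; Controls: DMSO and EC80 PEA controls.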
OX1R antag-1: blocks the human orexin 1 receptor | O43613 | CHO/OX1R cells, Fluo-8 calcium fluorescence, orexin A | inhibition, % at 5 µM | hit rate 0.43% among 330,000 | AID 434989;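 active = inhibition above its plate's threshold, mean inhibition of all tested compounds on the plate plus 3 SD, cut at about 37% in these data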;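 also: 0% = orexin A challenge wells and 100% = SB-334867-A antagonist wells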
Target sequence (O43613 whole entry, looked up): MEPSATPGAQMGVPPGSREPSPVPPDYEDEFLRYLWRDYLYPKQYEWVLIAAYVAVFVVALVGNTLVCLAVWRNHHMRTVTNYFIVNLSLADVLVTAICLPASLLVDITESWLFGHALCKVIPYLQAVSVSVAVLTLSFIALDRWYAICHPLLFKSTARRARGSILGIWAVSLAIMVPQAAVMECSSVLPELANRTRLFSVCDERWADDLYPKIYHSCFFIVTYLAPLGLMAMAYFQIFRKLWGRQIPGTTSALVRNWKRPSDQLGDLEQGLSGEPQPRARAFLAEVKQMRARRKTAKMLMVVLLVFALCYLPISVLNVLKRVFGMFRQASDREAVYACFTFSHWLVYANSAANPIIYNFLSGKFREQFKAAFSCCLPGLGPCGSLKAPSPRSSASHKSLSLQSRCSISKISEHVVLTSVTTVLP
TAAR1 ag: agonists of human TAAR1 | activation, % at 3 µM | AID 624467 | hit rate 0.99% among 360,000 | CHO RD-HGA16 TAAR1, Fluo-8 calcium fluorescence; vehicle wells 0%, saturating PEA agonist 100%;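 active = activation above the mean activation of all test compounds in the run plus 3 SD, cut at about 38% in these data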
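System: CHO-derived RD-HGA16 cells with stable Gα16 and human TAAR1 / Times: 17-24 h plating, Fluo-8 75 min 37 °C, 30 min RT / Technique: calcium-sensitive Fluo-8 signal, excitation 470-495, emission 515-575 nm / Measure: % activation relative to PEA EC100 response / Benchmarks: DMSO and PEA EC100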
OX1R antag-2: blocks the human orexin 1 receptor | O43613 | OX1R-expressing cells, FRET antagonist read-out | inhibition, % at 6.6 µM | hit rate 1.8% among 330,000; in the data active = inhibition mostly above about 38%, no sharp cut-off; inactive = mostly below about 40%;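 also: 0% = agonist challenge alone and 100% = reference antagonist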
GalR3 antagonist: blocks the human galanin receptor 3; O60755; HEK293 GalR3-CNG cAMP membrane potential fluorescence; galR3 body fused to GalR1 C-terminus; inhibition, % at 3 µM; hit rate 0.44% among 360,000; AID 651719;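 active = inhibition above the screen-wide average plus 3 SD, cut at about 13% in these data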;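 also: forskolin and galanin both at EC90 stimulate the cells; cAMP rise reported by CNG channel membrane potential dye signal; 0% = forskolin plus galanin with DMSO and 100% = forskolin alone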
CHO parental Ca: counter-screen: ATP calcium response change in parental CHO cells; inhibition, % at 5.6 µM; parental CHO-K1, ATP-induced calcium, Fluo-8 fluorescence; hit rate 0.63% among 330,000;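 active = inhibition above that plate's mean sample inhibition plus 3 SD, cut at about 26% in these data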;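 also: 0% = ATP-challenged DMSO wells and 100% = DMSO wells without ATP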
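Assay system: untransfected parental CHO cell line. Also added: ATP agonist challenge. Dosing: one dose, 5.6 µM nominal. Measured by: Fluo-8 fluorescence. Read-out: % inhibition. Benchmarks: ATP wells versus no-ATP DMSO wells. Repeats: no replicates.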
OX1R HTRF conf: confirmation of human orexin 1 receptor antagonists, HTRF format; shares compounds with OX1R antag-2; OX1R-expressing cells, HTRF antagonist assay; inhibition, % at 6.6 µM; hit rate 49% among 1,800; AID 492964; in the data active = inhibition above about 55%;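 also: CHO cells expressing OX1R stimulated with orexin A at about EC80; 0% = agonist challenge alone and 100% = reference antagonist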
CHO-K1 HTRF: counter-screen for OX1R antagonists: effect in parental CHO-K1 cells; shares compounds with OX1R antag-2; HTRF counterscreen; inhibition, % at 6.6 µM; hit rate 48% among 1,800; in the data active = inhibition above about 17%;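 also: 0% = agonist challenge with vehicle and 100% = vehicle alone without agonist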
* hit, by the source's call; / = not tested or not shown. Hits are enriched below; roughly 4.2% of the tested compounds scored in any of these assays.

SMILES | TAAR1 antag | OX1R antag-1 | TAAR1 ag | OX1R antag-2 | GalR3 antagonist | CHO parental Ca | OX1R HTRF conf | CHO-K1 HTRF
Cc1cc(OCC(O)CN2CCCC2)ccc1C(C)C (configuration not stated) | -14.0 | / | 2.1 | / | -15.1 | / | / | /
O=C(OCC(=O)N1CCCC1)c1cc([N+](=O)[O-])ccc1Cl | -3.1 | -6.4 | 1.6 | 117.7* | -6.5 | -5.0 | 54.6 | 55.8*
CC(=O)NC(c1ccco1)c1cc(Cl)c2ccccc2c1O (configuration not stated) | -10.2 | 10.8 | 1.6 | 27.9 | -3.7 | -14.6 | / | /
Cc1ccc(CNC(=O)C2CCCN2C(=O)Nc2cccc(Cl)c2)cc1 (configuration not stated) | -9.9 | -19.9 | -1.1 | 12.2 | -9.1 | -17.8 | / | /
CCN(CC)c1ccc2nc3ccccc3[n+](CC)c2c1 | / | 0.6 | / | 149.4* | / | -7.5 | 110.2* | 157.1*
COC(=O)C1=C(C)N(Cc2cccc(C(F)(F)F)c2)C(=NCc2ccc(C(F)(F)F)cc2)NC1c1ccccc1 (configuration not stated) | 19.0 | / | 9.8 | / | -5.6 | / | / | /
Cn1c(N)c(C(=O)CSc2nc3ccccc3c(=O)n2CCCN2CCOCC2)c(=O)n(C)c1=O | -6.3 | -27.6 | 4.2 | 8.4 | -4.5 | -6.4 | / | /
NC(=S)N=Nc1c(O)[nH]c2ccc(F)cc12 | -0.3 | 5.3 | 3.7 | 83.5* | -0.4 | -2.0 | 45.8 | 35.9*
O=C(COC(=O)CCC1CCCC1)Nc1cc(S(=O)(=O)N2CCOCC2)ccc1Cl | 0.0 | / | 2.3 | / | -4.4 | / | / | /
Cc1ccc(N(CC(=O)NC(C)c2ccccc2)S(=O)(=O)c2c(C)n[nH]c2C)cc1 (configuration not stated) | -15.7 | -20.4 | 3.0 | 31.2 | -7.6 | -25.7 | / | /
CCN(CC)c1ccc(N=Nc2ncn[nH]2)cc1 | 14.8 | -19.6 | -0.6 | 138.5* | -1.2 | -1.0 | 35.0 | 56.1*
COCC(=O)OCC(=O)Nc1ccc(Cl)cc1[N+](=O)[O-] | 2.1 | 3.9 | -1.0 | 98.6* | -5.3 | -3.0 | 28.0 | 50.1*
CS(=O)(=O)N1CCN(c2ccc([N+](=O)[O-])cc2F)CC1 | 12.4 | -10.6 | 3.8 | 36.6 | -1.2 | -14.3 | / | /
COc1cccc(OCCn2cc(/C=N/NC(=O)c3ccncc3)c3ccccc32)c1 | 20.6 | -0.1 | 10.2 | 13.5 | -0.6 | -3.7 | / | /
C/C(=C(\C#N)C(=O)NCc1ccccc1)N(C)C | 9.2 | -6.0 | 5.0 | 12.4 | -5.7 | -7.8 | / | /
Cc1ccc(-c2cc(C(=O)NCC3CCCO3)no2)cc1 (configuration not stated) | -23.7 | 2.4 | 1.9 | 23.2 | 1.4 | -14.5 | / | /
C=CCOc1ccc(CNc2ccc3[nH]c(=O)[nH]c3c2)cc1OCC | -25.9 | -5.1 | 0.5 | 112.2* | -4.6 | -2.1 | 20.0 | 4.9
COCc1cc(C)nc(SCC(=O)Nc2ccc3c(c2)OCCO3)c1C#N | -23.5 | -4.0 | 0.7 | 31.6 | -0.9 | -4.4 | / | /
O=C(CC1Nc2ccccc2NC1=O)NCC1COc2ccccc2O1 (configuration not stated) | / | 22.6 | / | 79.0* | / | -15.9 | 64.9* | -0.6
CS(=O)(=O)N1CCc2cc(C(=O)Nc3ccc(COCC(F)(F)F)cc3)ccc21 | -8.1 | 11.3 | 9.5 | 19.4 | -11.3 | 9.3 | / | /
CN1CCc2c(sc(NC(=O)c3ccco3)c2C(N)=O)C1 | -9.0 | -6.8 | 2.1 | 12.9 | -2.1 | 0.1 | / | /
O=C(c1ccc([N+](=O)[O-])s1)N1CCN(c2ccc(C(F)(F)F)cn2)CC1 | -1.2 | 5.7 | -4.0 | 99.4* | -8.9 | 17.4 | 28.6 | 18.9*
Cc1cccc(C(=O)NC(=S)Nc2ccccc2C(=O)O)c1 | 15.7 | -18.9 | -0.2 | 8.4 | -2.8 | -10.4 | / | /
COc1ccccc1N(CC(O)COc1ccc(C)cc1)S(=O)(=O)c1ccccc1 (configuration not stated) | 3.7 | 15.8 | 0.7 | 78.3* | -6.5 | -15.3 | 90.7* | -0.9
O=C(CSc1nc(O)c(C2CCCCC2)c(=O)[nH]1)Nc1ccccc1Cl | -3.9 | -10.4 | -0.1 | 78.5* | 0.4 | -13.0 | 20.3 | 1.1
SMILES | TAAR1 antag | OX1R antag-1 | TAAR1 ag | OX1R antag-2 | GalR3 antagonist | CHO parental Ca | OX1R HTRF conf | CHO-K1 HTRF
Cc1cccc(C(=O)NC2C(=O)NNC2c2ccc(Cl)cc2)c1 (configuration not stated) | -0.2 | 3.9 | 2.2 | 11.4 | -3.2 | 2.1 | / | /
CCCCOC(=O)C1C2C=C[C@]3(CN(C(C)c4ccc(OC)cc4)C(=O)[C@H]13)O2 (some centres not stated) | -1.5 | -16.1 | 6.5 | 15.7 | 0.9 | -6.4 | / | /
CC(=O)NC[C@H]1CN(c2ccc(N3CCOCC3)c(F)c2)C(=O)O1 | / | -18.9 | / | 14.1 | / | -5.3 | / | /
C=CCn1c(Sc2nncn2C)nc2c1c(=O)[nH]c(=O)n2C | 5.2 | -7.3 | 1.3 | 13.7 | -1.1 | -8.8 | / | /
Cc1ccc(NC(=O)CSc2nc3c(c(=O)[nH]2)CN(Cc2ccc(F)cc2)CC3)cc1C | -24.6 | 1.8 | 1.0 | 10.4 | -0.2 | -2.3 | / | /
COc1ccc(CCNc2nc(-c3ccncc3)cs2)cc1OC | 10.0 | -8.2 | 3.5 | 26.3 | -6.0 | -18.7 | / | /
CCOC(=O)C(=CNNc1c(C)csc1C(=O)OC)C(=O)OCC | -39.9 | -23.0 | -0.5 | 3.3 | 3.7 | -24.7 | / | /
O=C1C=C(c2ccc(-c3ccccc3)cc2)C[C@@H](c2ccc(F)cc2)C1 | 3.9 | 1.3 | -0.1 | 5.7 | -1.0 | -0.5 | / | /
CCOC(=O)N1CCN(S(=O)(=O)c2cccc3nsnc23)CC1 | -4.9 | -27.0 | 0.5 | 82.2* | 2.3 | -19.9 | 33.3 | 38.8*
COc1c(C)cc(C(=O)C2CCCN(C(=O)c3cccc(-n4cccn4)c3)C2)cc1C (configuration not stated) | 1.4 | -7.7 | -1.0 | 89.5* | 0.6 | -9.4 | 80.9* | 3.1
O=[N+]([O-])c1cccc(COc2ncnc3cc([N+](=O)[O-])ccc23)c1 | -32.2 | -20.5 | 0.5 | 91.4* | -5.8 | -4.3 | 45.9 | 48.5*
c1ccc(C[n+]2cccc3c4ccccc4ccc32)cc1 | -10.6 | -13.6 | 1.2 | 77.5* | -3.4 | -6.5 | 41.2 | 47.5*
Cc1ccc(S(=O)(=O)Nc2ccc3nc(C)sc3c2)cc1 | / | 32.7 | / | 44.7 | / | 28.5 | / | /
CC(Cl)C(=O)Nc1cc(C(F)(F)F)ccc1N1CCOCC1 (configuration not stated) | -12.6 | -21.9 | -1.5 | 93.7* | -2.7 | 0.2 | 15.6 | -4.2
O=C(CCNS(=O)(=O)c1cccc2nsnc12)NCc1ccco1 | 4.9 | -40.7 | 5.3 | 122.1* | -7.8 | -0.5 | 35.0 | 39.5*
CCCCN(CC)CCCNC(=O)c1cc2cc3ccc(OC)cc3nc2o1 | -0.7 | -20.2 | 11.8 | 104.4* | -0.1 | -25.4 | 44.9 | 48.6*
